Rows were chosen to be rich in hits. Some 1.6% of all compounds tested hit in one or more screens of this group.
TLR9-MyD88 inh = TLR9-MyD88 interaction inhibition; inhibition, % at 4.98 µM; CHO BLA complementation TLR9-MyD88, CCF4 FRET ratio; Q9NR96+Q99836; 340,000 tested, 0.21% active; AID 504734;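 active = inhibition above the mean over all tested compounds plus 3 SD, cut at about 21% in these data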
Dynein transport = dynein cargo transport inhibition; 3617.4 mouse cells, GR-EGFP nuclear translocation imaging; test concentration mostly 20 µM; stimulated with dexamethasone, 1 µM; hits give low values; z-score, hits read low; 220,000 tested, 0.47% active; AID 1381;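 active = plate z-score of nuclear minus cytoplasmic receptor signal below a set negative limit, without overly bright fluorescence or cell loss, cut at about -3.5 in these data, passing the limit was not always enough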;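 note: z-score of nuclear minus cytoplasmic ring GR-EGFP intensity difference per well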
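Buffer or medium: tet-free, stripped-serum medium; reagent: dexamethasone at 1.0 µM final, 30 min; incubation: 48 h induction, 1 h compound, 30 min dex at 37 °C; measured by: formaldehyde fixation, Hoechst nuclear stain, 10x automated fluorescence imaging; read-out: nuclear-to-cytoplasmic GR-EGFP distribution per well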
B2AR ag = activates human beta-2 adrenergic receptor causing internalization; Am2.2-beta2AR cells, FAP receptor internalization, flow cytometry; P07550; 340,000 tested, 0.43% active; response, % (no concentration beside the values); AID 504454;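 active = response above a set limit, near 3 SD of response in nonfluorescent compounds, cut at about 42% in these data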
Target sequence (P07550 whole entry, looked up): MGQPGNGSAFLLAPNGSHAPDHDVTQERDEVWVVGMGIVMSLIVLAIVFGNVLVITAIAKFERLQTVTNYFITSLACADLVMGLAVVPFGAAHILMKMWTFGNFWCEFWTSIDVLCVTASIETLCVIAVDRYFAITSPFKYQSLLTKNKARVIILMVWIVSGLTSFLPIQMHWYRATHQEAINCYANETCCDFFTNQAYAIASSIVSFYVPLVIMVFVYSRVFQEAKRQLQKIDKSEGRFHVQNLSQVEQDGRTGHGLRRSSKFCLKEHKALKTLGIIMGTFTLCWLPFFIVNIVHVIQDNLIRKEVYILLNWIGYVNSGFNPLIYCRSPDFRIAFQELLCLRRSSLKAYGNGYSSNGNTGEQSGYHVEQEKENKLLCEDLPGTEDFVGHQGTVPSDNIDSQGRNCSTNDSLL
NOD2-RIPK2 inh = blocks binding of human NOD2 to RIPK2. AID 624267. 360,000 tested, 0.38% active. O43353. CHO BLA complementation NOD2-RIPK2, CCF4 ratio. inhibition, % at 4.98 µM; in the data active = inhibition above about 21%
ABHD5-PLIN5 inh = inhibitors of human ABHD5-perilipin-5 interaction | Q00G26+Q8WTS1 | Split G. princeps luciferase complementation, luminescence, 4 h | inhibition, % at 4 µM | 360,000 tested, 0.78% active | AID 602281;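 active = inhibition above the mean inhibition across every tested compound plus 3 SD, cut at about 22% in these data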
TLR4 MyD88 comp = blocks binding of human TLR4 to MyD88; O00206+Q99836; HeLa CL3-4 TLR4/MyD88 BLA complementation, FRET ratio; inhibition, % at 8.4 µM; 200,000 tested, 0.18% active; AID 861; in the data active = inhibition above about 25%
Dynein inh conf = dynein cargo transport inhibition, confirmation; shares compounds with Dynein transport; 3617.4 GR-EGFP nuclear translocation imaging, dexamethasone-induced; calls only at 20 µM; 1,000 tested, 69% active; AID 463116;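 active = inhibition of receptor movement into the nucleus at or above a set limit in both runs, with normal cell brightness and cell count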;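 note: dexamethasone at 1 µM final in well for 30 min; nuclear minus cytoplasmic GR-EGFP mean intensity difference in channel 2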
TLR9-MyD88 conf = confirmation of human TLR9-MyD88 binding inhibitors; CHO TLR9/MyD88 BLA complementation, CCF4 FRET ratio; shares compounds with TLR9-MyD88 inh; 680 tested, 51% active; inhibition, % at 4.98 µM;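 active = mean inhibition across three repeats above about 21% taken from the earlier screen, limit read from the data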;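 note: blue over green emission ratio reports constitutive TLR9 MyD88 association via BLA complementation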
BLA counter-1 = non-selective beta-lactamase inhibitors in TLR9-MyD88 counter-screen; 680 tested, 7% active; shares compounds with TLR9-MyD88 inh; CHO-BLA cells, CCF4 FRET ratio, BLA reporter; AID 540251; inhibition, % at 4.98 µM;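 active = mean inhibition above a 50% cutoff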;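 note: counterscreen of TLR9-MyD88 hits on CMV-driven BLA in CHO-K1 cells; higher means less blue over green ratio so more BLA blockade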
TLR9 CHO cytotox = counter-screen for TLR9-MyD88 inhibitors: cytotoxicity in CHO cells | shares compounds with TLR9-MyD88 inh | luminescence | inhibition, % at 4.98 µM | 680 tested, 39% active | AID 588336; in the data active = inhibition above about 11%
ABHD5 PLIN5 conf = confirmation of human ABHD5-PLIN5 interaction inhibitors | shares compounds with ABHD5-PLIN5 inh | biochemical ABHD5-PLIN5 interaction, luminescence | inhibition, % at 4 µM | 2,200 tested, 67% active | AID 651612; in the data active = inhibition above about 23%
HNF4 counter = active in HNF4 split-luciferase counter-screen for ABHD5-PLIN5 inhibitors; HNF4 dimerization, luminescence, biochemical; 2,200 tested, 77% active; AID 651674; inhibition, % at 4 µM; shares compounds with ABHD5-PLIN5 inh;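 active = mean inhibition across replicate wells exceeding the computed hit threshold, cut at about 13% in these data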;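 note: light from luciferase halves that rejoin when HNF4 fusion proteins dimerize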
NOD2-RIPK2 conf = confirmation of human NOD2-RIPK2 interaction inhibitors; shares compounds with NOD2-RIPK2 inh; 1,200 tested, 70% active; inhibition, % at 4.98 µM; CHO cells, NOD2-RIPK2 BLA complementation, CCF4 FRET;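 active = mean inhibition across replicates above a set limit taken from the earlier primary screen, cut at about 21% in these data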
BLA counter-2 = NOD2-RIPK2 counterscreen BLA reporter activity; shares compounds with NOD2-RIPK2 inh; CHO BLA reporter, CCF4 FRET ratio; inhibition, % at 4.98 µM; 1,200 tested, 57% active; AID 624371;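 active = mean inhibition above the low-control mean inhibition plus three low-control SD, cut at about 11% in these data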
A number is an active result; – = inactive; · = not tested or not shown; + = active, no number.

SMILES	TLR9-MyD88 inh	Dynein transport	B2AR ag	NOD2-RIPK2 inh	ABHD5-PLIN5 inh	TLR4 MyD88 comp	Dynein inh conf	ABHD5 PLIN5 conf	HNF4 counter	NOD2-RIPK2 conf	BLA counter-2	others
CCn1c(=O)c([N+](=O)[O-])c(Cl)c2ccccc21	44	-6.1	77	88	41	–	+	71	95	96	22	TLR9-MyD88 conf=62;BLA counter-1=–;TLR9 CHO cytotox=96
Cc1ccccc1-n1sc2cc(F)ccc2c1=O	36	-4.8	–	34	91	–	+	·	·	47	19	TLR9-MyD88 conf=21;BLA counter-1=–;TLR9 CHO cytotox=100
COc1ccc(NC(=O)C2(C)CCN2CCOc2ccc(C)cc2)cc1OC (configuration not stated)	·	·	·	–	–	·	·	·	·	·	·
Cc1cccc2sc(N(CCN(C)C)C(=O)C3CCN(S(=O)(=O)c4cccs4)CC3)nc12	–	·	–	–	–	·	·	·	·	·	·
COc1ccc(-c2oc3ccccc3c(=O)c2OC(C)=O)cc1	–	–	–	–	–	–	·	·	·	·	·
C[C@@H]1CN([C@@H](C)CO)C(=O)c2cc(Br)cnc2O[C@@H]1CN(C)C(=O)CN(C)C	–	·	·	–	–	·	·	·	·	·	·
COc1ccc(/C=C/C(=O)c2cc(F)ccc2OC(=O)c2ccccc2OC)cc1OC	–	-3.9	–	22	63	–	+	78	60	22	–
COc1ccc(N2C(=O)CC(Sc3nnnn3-c3ccc(F)cc3)C2=O)cc1 (configuration not stated)	–	–	–	41	52	–	+	·	·	44	12
O=C1C=CC(=O)N1c1cccc(-c2ccccc2)c1	–	-3.8	97	36	28	·	–	51	94	90	29
CCc1cccc2cc3c(N)c(C(=O)Nc4ccc(S(=O)(=O)N5CCCC5)cc4)sc3nc12	30	–	–	33	–	–	–	·	·	42	51	TLR9-MyD88 conf=–;BLA counter-1=–;TLR9 CHO cytotox=29
COC(=O)c1ccc2nc(-c3cccc(Br)c3)c(Cc3ccccc3)n2c1	·	·	·	–	–	·	·	·	·	·	·
COC(=O)c1cc2c([nH]c1=O)CCCC2=O	–	·	–	–	–	·	·	·	·	·	·
Cc1ccc(-c2nc3ccccc3nc2-c2ccccc2)cc1	–	·	–	–	–	·	·	·	·	·	·
Cc1ccccc1CS(=O)(=O)c1nnc([C@H](Cc2ccccc2)NC(=O)OC(C)(C)C)o1	–	-5.5	61	57	43	–	+	57	105	50	–
CCOc1cc(/C=C\[N+](=O)[O-])ccc1OCC(=O)Nc1ccccc1C	–	-3.6	112	89	55	–	+	96	102	97	13
Cc1cccc(CNC(=O)c2sc(=O)n(Cc3ccc(S(C)(=O)=O)cc3)c2C)c1	·	·	·	–	–	·	·	·	·	·	·
CCOC(=O)C(=Cc1ccc2c(c1)OCO2)c1ccccc1	–	·	–	–	–	·	·	·	·	·	·
O=[N+]([O-])c1cc(S(=O)(=O)N2CCCCCC2)ccc1F	–	-4.4	50	30	–	–	+	·	·	54	–

Bioassay records (PubChem BioAssay)
